# The source made the active and inactive calls. No cut-off for these calls is given here.
# Legend:
# [1] = target: T1, Polyunsaturated fatty acid 5-lipoxygenase (Rattus norvegicus, UniProt P12527); assay: Inhibitory activity against 5-Lipoxygenase
# T1 sequence (P12527 whole entry): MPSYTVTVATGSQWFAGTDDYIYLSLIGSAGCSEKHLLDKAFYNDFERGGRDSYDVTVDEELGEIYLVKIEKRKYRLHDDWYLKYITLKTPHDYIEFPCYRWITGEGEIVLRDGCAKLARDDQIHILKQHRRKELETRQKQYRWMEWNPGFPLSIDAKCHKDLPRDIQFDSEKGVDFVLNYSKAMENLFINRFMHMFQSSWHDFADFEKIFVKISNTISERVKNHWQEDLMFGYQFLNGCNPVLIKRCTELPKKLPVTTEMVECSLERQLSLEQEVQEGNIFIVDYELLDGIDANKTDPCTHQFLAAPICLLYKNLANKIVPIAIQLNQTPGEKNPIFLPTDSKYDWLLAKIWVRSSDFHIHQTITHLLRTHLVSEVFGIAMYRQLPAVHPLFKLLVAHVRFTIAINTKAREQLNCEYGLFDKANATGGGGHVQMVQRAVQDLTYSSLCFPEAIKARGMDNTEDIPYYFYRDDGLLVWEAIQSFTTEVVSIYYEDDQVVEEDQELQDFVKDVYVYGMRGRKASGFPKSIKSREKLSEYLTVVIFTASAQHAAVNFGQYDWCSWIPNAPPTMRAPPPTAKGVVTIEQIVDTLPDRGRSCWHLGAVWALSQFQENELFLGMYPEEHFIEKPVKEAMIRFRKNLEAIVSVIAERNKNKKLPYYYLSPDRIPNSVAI
# How it was run: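 Rat basophilic leukemia RBL-1 cells were grown in suspension in MEM with 12% FBS, washed, and resuspended at 2×10^6 cells/mL in PBS pH 7.4 with 1.0 mM calcium. Compound in DMSO was preincubated 10 min at room temperature, then 5 μM A23187 was added for 7 min at 37 °C. LTB₄ in the supernatant was measured by RIA at 0.10–10.0 μM. IC50 was determined by linear regression.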
# Rattus norvegicus [2] = species: Rattus norvegicus; assay: Ratio of IC50 against 5-LO and COX
# How it was run: (§1)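 In ionophore-stimulated RBL-1 cells (2×10^6/mL, PBS with 1.0 mM Ca, 10 min compound preincubation at room temperature, 5 μM A23187 for 7 min at 37 °C), supernatant LTB₄ (5-LO) and PGF₂α (CO) were each quantified by RIA over 0.10–10.0 μM. IC50s came from linear regression, and the ratio is the 5-LO IC50 over the CO IC50.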
# Cyclooxygenase = target: T2, Cyclooxygenase (Rattus norvegicus, UniProt P35355+Q63921); assay: Evaluated in vitro for its inhibitory activity against Prostaglandin G/H synthase; type: protein assay
# T2 sequence (P35355 whole entry): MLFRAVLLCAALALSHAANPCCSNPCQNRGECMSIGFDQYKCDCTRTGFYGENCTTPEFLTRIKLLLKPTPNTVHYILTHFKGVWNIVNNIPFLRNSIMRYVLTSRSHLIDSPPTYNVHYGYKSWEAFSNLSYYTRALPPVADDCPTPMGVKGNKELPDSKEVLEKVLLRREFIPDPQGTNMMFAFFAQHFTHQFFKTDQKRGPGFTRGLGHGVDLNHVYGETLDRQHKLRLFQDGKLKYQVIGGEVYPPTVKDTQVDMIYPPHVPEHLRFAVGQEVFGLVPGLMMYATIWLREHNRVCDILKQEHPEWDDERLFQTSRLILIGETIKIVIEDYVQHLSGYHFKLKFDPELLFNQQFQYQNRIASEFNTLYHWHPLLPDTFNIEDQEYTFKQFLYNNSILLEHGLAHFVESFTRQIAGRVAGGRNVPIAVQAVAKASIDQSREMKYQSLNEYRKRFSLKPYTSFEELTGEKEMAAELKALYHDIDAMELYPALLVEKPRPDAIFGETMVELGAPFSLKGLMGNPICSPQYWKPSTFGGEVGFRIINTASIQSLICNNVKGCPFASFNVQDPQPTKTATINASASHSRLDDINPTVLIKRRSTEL
# T2 sequence (Q63921 whole entry): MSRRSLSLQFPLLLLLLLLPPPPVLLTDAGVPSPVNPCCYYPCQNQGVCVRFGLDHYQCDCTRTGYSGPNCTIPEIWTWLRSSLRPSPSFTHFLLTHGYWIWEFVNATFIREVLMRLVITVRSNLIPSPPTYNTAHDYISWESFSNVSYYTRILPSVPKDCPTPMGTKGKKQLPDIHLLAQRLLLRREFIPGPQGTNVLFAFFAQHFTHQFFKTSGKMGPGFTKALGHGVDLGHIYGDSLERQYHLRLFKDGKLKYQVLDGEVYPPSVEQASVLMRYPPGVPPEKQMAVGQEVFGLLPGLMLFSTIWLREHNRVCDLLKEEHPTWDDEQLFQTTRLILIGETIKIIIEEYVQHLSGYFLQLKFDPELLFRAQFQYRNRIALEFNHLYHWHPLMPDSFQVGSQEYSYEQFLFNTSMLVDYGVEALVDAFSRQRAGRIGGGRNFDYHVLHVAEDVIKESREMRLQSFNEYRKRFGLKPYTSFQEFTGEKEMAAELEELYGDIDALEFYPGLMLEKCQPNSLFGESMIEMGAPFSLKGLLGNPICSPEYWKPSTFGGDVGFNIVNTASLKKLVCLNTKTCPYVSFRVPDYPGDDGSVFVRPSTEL
# Rattus norvegicus [3] = assay: Compound was evaluated for the antiinflammatory activity by taking the percentage inhibition of edema in the carrageenan foot-pad edema test at the dose of 30 mg/kg; N=Inactive, <25% inhibition; type: functional, organism-based; design: dose 30 mg/kg
# How it was run: (§2)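 Male Wistar rats dosed orally (0.5% HPMC/0.2% Tween 80 or Labrafils, 10 mL/kg) 1 h before subplantar injection of 0.10 mL 1% carrageenan into right hind paw under light anesthesia. Paw volume by mercury plethysmography at challenge and 5 h later; percent inhibition ± SEM versus vehicle group. Doses 10.0 and 30.0 mg/kg po, 7-14 rats per dose.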
# [4] = target: T3, Polyunsaturated fatty acid 5-lipoxygenase (Rattus norvegicus) (UniProt P12527); details: at 10 µM
# T3 sequence (whole entry): T1 sequence (P12527 whole entry)
# [5] = target: T1, Polyunsaturated fatty acid 5-lipoxygenase; assay: Evaluated in vitro for its inhibitory activity against 5-lipoxygenase
# Rattus norvegicus [6] = assay: Compound was evaluated for the percent rats with ulcers at the dose of 30 mg/kg (number of animals used per group in the experiment are 10 ); type: functional
# How it was run: (§3)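 Male outbred Wistar rats (100-250 g) fasted 24 h, given compound orally in 0.5% HPMC (2 mL/kg), then denied food and water 6 more h. Killed with CO2; stomachs opened along greater curvature and scored for ulcers. Percent of rats with ulcers per dose; up to 200 mg/kg po, 10 rats per dose.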
# Rattus norvegicus [7] = assay: Evaluated for the antiinflammatory activity by measuring the dose (po) which inhibited Mycobacterium induced foot-pad edema in rats; type: functional
# Rattus norvegicus [8] = assay: Evaluated for the antiinflammatory activity by measuring the percentage inhibition of edema in the carrageenan foot-pad edema test at the dose of 10 mg/kg; type: functional; how it was run: as §2
# Rattus norvegicus [9] = assay: Evaluated for the antiinflammatory activity by measuring the percentage inhibition of edema in the carrageenan foot-pad edema test at the dose of 30 mg/kg; type: functional; how it was run: as §2
# Rattus norvegicus [10] = species: Rattus norvegicus; assay: Ratio of IC50 against 5-LO to that of CO enzyme.; how it was run: as §1
# Rattus norvegicus [11] = assay: Compound was evaluated for the antiinflammatory activity by taking the percentage inhibition of edema in the carrageenan foot-pad edema test at the dose of 10 mg/kg; type: functional; how it was run: as §2
# Rattus norvegicus [12] = assay: Compound was evaluated for the antiinflammatory activity by taking the percentage inhibition of edema in the carrageenan foot-pad edema test at the dose of 30 mg/kg; type: functional; how it was run: as §2
# [13] = target: T1, Polyunsaturated fatty acid 5-lipoxygenase; assay: Evaluated in vitro for its inhibitory activity against 5-lipoxygenase; N=Inactive, <50% inhibition at 10 uM concentration
# How it was run: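 RBL-1 cells grown in MEM + 12% FBS, washed in PBS pH 7.4, resuspended at 2×10^6 cells/mL in PBS with 1.0 mM calcium. Preincubated 10 min at room temperature with compound in DMSO, then stimulated with A23187 (5 μM) 7 min at 37 °C; stopped on ice. Supernatant LTB4 by radioimmunoassay.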
# Rattus norvegicus [14] = assay: Compound was evaluated for the antiinflammatory activity by measuring the percentage inhibition of edema in the carrageenan foot-pad edema test at the dose of 30 mg/kg; N=Inactive, <25% inhibition; type: functional, organism-based; design: dose 30 mg/kg; how it was run: as §2
# Rattus norvegicus [15] = assay: Compound was evaluated for the percent rats with ulcers at the dose of 36 mg/kg (number of animals used per group in the experiment are 10 ); type: functional; how it was run: as §3
# Rattus norvegicus [16] = assay: Compound was evaluated for the antiinflammatory activity by measuring the dose (po) which inhibited Mycobacterium induced foot-pad edema in rats; N=Inactive, <30% inhibition at 10 mg/kg po; type: functional, organism-based; design: dose 10 mg/kg
# Rattus norvegicus [17] = assay: Evaluated for the percent rats with ulcers at the dose of 200 mg/kg (number of animals used per group in the experiment are 10 ); type: functional; how it was run: as §3
# Rattus norvegicus [18] = assay: Compound was evaluated for th antiinflammatory activity administering through oral route by taking the inhibitory dose of induced edema in the mycobacterium foot-pad edema test; type: functional
# [19] = target: Cyclooxygenase (Rattus norvegicus) (UniProt P35355+Q63921); assay: Inhibitory activity against Prostaglandin G/H synthase at 10 uM; type: protein assay
# How it was run: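 Cyclooxygenase read-out in RBL-1 cells (2×10^6 cells/mL in PBS with 1.0 mM calcium): 10 min room-temperature preincubation with compound in DMSO, A23187 (5 μM) stimulation 7 min at 37 °C, ice stop. Supernatant PGF2α by radioimmunoassay; percent inhibition at a 10 μM screening concentration.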
structure (smiles),measurement,setting,value
CC(C)(C)c1cc(-c2nc(CCl)no2)cc(C(C)(C)C)c1O,IC50,[1],0.78 µM
same,Ratio,Rattus norvegicus [2],7.8
same,IC50,Cyclooxygenase,0.1 µM
same,inhibition,Rattus norvegicus [3],inactive
CCOC(=O)c1nc(-c2cc(C(C)(C)C)c(O)c(C(C)(C)C)c2)ns1,inhibition,[4],91%
CC(C)(C)c1cc(C2CCOC2=O)cc(C(C)(C)C)c1O (centres undefined),IC50,[5],2.5 µM
same,IC50,Cyclooxygenase,0.15 µM
same,Activity,Rattus norvegicus [6],30%
same,ID40,Rattus norvegicus [7],3.7 mg/kg
same,inhibition in vivo at 10 mg/kg,Rattus norvegicus [8],16.6%
same,inhibition in vivo at 30 mg/kg,Rattus norvegicus [9],28.4%
same,Ratio,Rattus norvegicus [10],17
CCO/C=N/c1noc(-c2cc(C(C)(C)C)c(O)c(C(C)(C)C)c2)n1,IC50,[1],1.5 µM
same,Ratio,Rattus norvegicus [2],0.21
same,IC50,Cyclooxygenase,7.2 µM
same,inhibition in vivo at 10 mg/kg,Rattus norvegicus [11],21%
same,inhibition in vivo at 30 mg/kg,Rattus norvegicus [12],37.3%
CC(=O)Nc1noc(-c2cc(C(C)(C)C)c(O)c(C(C)(C)C)c2)n1,IC50,[13],Inactive
same,inhibition,Rattus norvegicus [14],inactive
Cc1ccc(Cl)c(Nc2ccccc2C(=O)[O-])c1Cl.O.[Na+] [MECLOFENAMATE SODIUM],Activity,Rattus norvegicus [15],50%
same,ID40,Rattus norvegicus [7],0.4 mg/kg
same,inhibition in vivo at 10 mg/kg,Rattus norvegicus [8],34.4%
same,inhibition in vivo at 30 mg/kg,Rattus norvegicus [9],40.8%
CC(C)(C)c1cc(-c2nc(NC=O)no2)cc(C(C)(C)C)c1O,IC50,[13],Inactive
same,ID40,Rattus norvegicus [16],inactive
same,inhibition in vivo at 10 mg/kg,Rattus norvegicus [8],51.5%
same,inhibition in vivo at 30 mg/kg,Rattus norvegicus [9],54.3%
CC(C)(C)c1cc(-c2nnc(S)s2)cc(C(C)(C)C)c1O.C[N+](C)(C)CC[O-],IC50,[1],2.8 µM
same,Ratio,Rattus norvegicus [2],3.5
same,IC50,Cyclooxygenase,0.8 µM
same,Activity,Rattus norvegicus [17],0%
same,ID40,Rattus norvegicus [18],7.7 mg/kg
same,inhibition in vivo at 10 mg/kg,Rattus norvegicus [11],49.9%
same,inhibition in vivo at 30 mg/kg,Rattus norvegicus [12],47.9%
CN(C)c1noc(-c2cc(C(C)(C)C)c(O)c(C(C)(C)C)c2)n1,IC50,[13],Inactive
same,inhibition,[19],88%
CNCc1noc(-c2cc(C(C)(C)C)c(O)c(C(C)(C)C)c2)n1,IC50,[13],Inactive
same,inhibition,[19],78%
CN(C)Cc1noc(-c2cc(C(C)(C)C)c(O)c(C(C)(C)C)c2)n1.Cl,IC50,[5],6.8 µM
same,IC50,Cyclooxygenase,0.45 µM
same,ID40,Rattus norvegicus [16],inactive
same,inhibition in vivo at 10 mg/kg,Rattus norvegicus [8],34.6%
same,inhibition in vivo at 30 mg/kg,Rattus norvegicus [9],50.3%
same,Ratio,Rattus norvegicus [10],15
Cc1noc(-c2cc(C(C)(C)C)c(O)c(C(C)(C)C)c2)n1,IC50,[5],3.3 µM
same,IC50,Cyclooxygenase,0.46 µM
same,inhibition,Rattus norvegicus [14],inactive
same,Ratio,Rattus norvegicus [10],7.2
CN(C)C(=N)Nc1nc(-c2cc(C(C)(C)C)c(O)c(C(C)(C)C)c2)ns1,inhibition,[4],72%
